Data on six compounds can be found in publication PMC6534466 (European journal of pharmacology, 2019).

One experiment concerns Jurkat cells. The experiment in a line: Jurkat cell proliferation. Format: cell-based, human. To be noted: 72 h; for Cell proliferation inhibition: Jurkat cells, relative to DMSO. In a few lines: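 Jurkat cells (T-lymphoblastic leukaemia, endogenous CB2) at passage 4–12 were grown in RPMI 1640 with 10% FBS and 1% antibiotic-antimycotic at 37°C and 5% CO2. Cells were plated at 10^5 cells/ml and given test compound in RPMI (DMSO vehicle) for 70 h. CellTiter 96 AQueous One was then added for 2 h and A490 read. Percent inhibition was taken relative to DMSO. Triplicate; mean ± S.E.M.; one-way ANOVA with Tukey.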

Experiment [1] has as its system ERK1/2 phosphorylation (cannabinoid CB2 receptor-induced). Description: ERK1/2 phosphorylation immunoblot in CB2-transfected HEK293 cells. Format: cell-based. As to conditions: 1.0 μM compound, 5 min; for ERK1/2 phosphorylation in the presence of PTX: 10 ng/ml PTX pretreatment 16 h; for ERK1/2 phosphorylation, fold increase above vehicle: without PTX. In a few lines: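 HEK293 cells were transfected with CB2 DNA by Lipofectamine 2000, then pretreated 24 h later in DMEM with or without 10 ng/ml pertussis toxin for 16 h. They were exposed 5 min at 37°C to 1.0 µM test compound; vehicle was DMSO on CB2-transfected cells. Lysates were immunoblotted for phospho-p44/42 and phospho-MEK with chemiluminescent detection. Statistics: one-way ANOVA with Tukey test.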

The target of experiment [2] is T1, cannabinoid CB2 receptor (Homo sapiens, UniProt P34972). The experiment in a line: Radioligand competition binding with [3H]CP55,940, CB2.
Experiment [3] has as its target T1, cannabinoid CB2 receptor. As to conditions: read-out: EC50, cAMP accumulation screen; prior screen; ref Ogawa et al., 2017; cited from earlier work.
The target of experiment [4] is T1, cannabinoid CB2 receptor. Description: [35S]GTPγS binding stimulation. It counts as biochemical.
A further experiment deals with cannabinoid CB1 receptor (Homo sapiens, UniProt P21554). To be noted: read-out: Ki, cannabinoid CB1 receptor, ref Huffman et al., cited from earlier work.
Experiment [5] has as its target T1, cannabinoid CB2 receptor. To be noted: read-out: Ki, cannabinoid CB2 receptor, ref Huffman et al., cited from earlier work.
The mark [6] stands for this setting: Homo sapiens, Jurkat, read-out: Cell proliferation inhibition.

Structures are written as SMILES. Where two headings read alike, the source gives them in different places.

T1 sequence (P34972 whole entry): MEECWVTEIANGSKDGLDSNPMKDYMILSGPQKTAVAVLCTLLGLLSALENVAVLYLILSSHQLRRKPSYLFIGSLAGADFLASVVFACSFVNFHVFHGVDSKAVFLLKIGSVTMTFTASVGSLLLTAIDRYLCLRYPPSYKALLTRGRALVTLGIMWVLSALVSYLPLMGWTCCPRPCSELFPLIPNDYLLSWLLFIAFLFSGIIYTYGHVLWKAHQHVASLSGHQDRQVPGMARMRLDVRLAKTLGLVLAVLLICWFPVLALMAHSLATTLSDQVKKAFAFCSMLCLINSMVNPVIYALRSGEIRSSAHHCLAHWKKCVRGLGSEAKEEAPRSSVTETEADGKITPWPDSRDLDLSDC
cannabinoid CB1 receptor, sequence (P21554 whole entry): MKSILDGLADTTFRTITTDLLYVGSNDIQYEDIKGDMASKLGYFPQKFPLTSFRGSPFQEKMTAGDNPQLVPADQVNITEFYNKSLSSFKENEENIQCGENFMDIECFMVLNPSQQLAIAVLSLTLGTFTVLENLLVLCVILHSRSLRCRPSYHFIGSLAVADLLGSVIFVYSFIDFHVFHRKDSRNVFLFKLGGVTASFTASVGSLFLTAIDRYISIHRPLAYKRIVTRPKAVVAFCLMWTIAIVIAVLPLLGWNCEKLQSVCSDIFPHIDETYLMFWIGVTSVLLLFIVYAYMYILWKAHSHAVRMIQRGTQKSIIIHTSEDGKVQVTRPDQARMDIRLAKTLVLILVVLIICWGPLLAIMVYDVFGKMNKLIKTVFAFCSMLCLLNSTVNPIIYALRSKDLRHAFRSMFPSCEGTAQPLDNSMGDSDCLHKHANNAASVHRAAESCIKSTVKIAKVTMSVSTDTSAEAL

With `CCOC(=O)c1ccccc1NC(=O)CN(c1cccc(C)c1C)S(=O)(=O)c1ccccc1` [ABK5, ethyl 2-(2-(N-(2,3-dimethylphenyl)phenylsulfonamido)acetamido)benzoate], in the experiment with Jurkat cells (setting [6]), the inhibition at 0.1 µM was 15 ± 2% and the inhibition at 10 µM came out at 20 ± 1%. Moreover, in experiment [1], the “ERK1/2 phosphorylation in the presence of PTX” value (“ERK1/2 phosphorylation … of PTX” below) was “prevented by the addition of PTX” and the “ERK1/2 phosphorylation, fold increase above vehicle” value is on record as “induce ERK1/2 phosphorylation”.
Consider `COC(=O)c1ccccc1NC(=O)CN(c1ccccc1OC)S(=O)(=O)c1ccc(C)cc1` [ABK6, benzoic acid, 2-[[2-[(2-methoxyphenyl)[(4-methylphenyl)sulfonyl]amino]acetyl]amino]-, methyl ester], for which, on cannabinoid CB2 receptor [2], the affinity, expressed as Ki, was 102 ± 7 nM. Moreover, the EC50 on cannabinoid CB2 receptor [3] was 2 nM. The compound further returned an EC50 on cannabinoid CB2 receptor [4] of 13 ± 4 nM. In addition, in experiment [1], the “ERK1/2 phosphorylation … of PTX” value is “prevented by the addition of PTX” and the “ERK1/2 phosphorylation, fold increase above vehicle” value was “induce ERK1/2 phosphorylation”.
For the compound `CCC(C(=O)Nc1sc2c(c1C(N)=O)CCCCCC2)c1ccccc1` (centres unmarked) [ABK7, 2-(2-phenylbutanamido)-4,5,6,7,8,9-hexahydrocycloocta[b]thiophene-3-carboxamide], the inhibition constant Ki on cannabinoid CB2 receptor [2] is 317 ± 117 nM. Besides, the EC50 on cannabinoid CB2 receptor [3] was 32 nM. The compound further returned an EC50 at cannabinoid CB2 receptor [4] of 31 ± 14 nM. In experiment [1], the “ERK1/2 phosphorylation … of PTX” value was “prevented by the addition of PTX” and the “ERK1/2 phosphorylation, fold increase above vehicle” value is given as “induce ERK1/2 phosphorylation”.
Turning to `CCCCCCC(C)(C)c1ccc([C@@H]2C[C@H](O)CC[C@H]2CCCO)c(O)c1` [CP55,940, reference compound], the Cell proliferation inhibition is on record as 7±3% with Jurkat cells (0.1 μM) and 26±8% with Jurkat cells (10 μM).
With `CCCCCCC(C)(C)c1ccc2c(c1)OC(C)(C)[C@@H]1CC=C(CO)C[C@@H]21` [JWH-051], the Ki at cannabinoid CB1 receptor (1996) is 1.2 nM; at cannabinoid CB2 receptor [5] (1996), 0.032 nM.
In the case of `CCCC(C)(C)c1ccc2c(c1)OC(C)(C)[C@@H]1CC=C(C)C[C@@H]21` [JWH-133], the Ki is 677 nM at cannabinoid CB1 receptor (1999) and 3.4 nM on cannabinoid CB2 receptor [5] (1999).
